A word on the IC50: it is the concentration that gives 50% inhibition.

One data set has as its system HeLa. The data set is described as follows: Antiproliferative activity against human HeLa cells assessed as inhibition of cell growth incubated for 72 hrs by MTT assay. The class given is functional, cell-based. Summed up:
(§1)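 Cells kept in Eagle's MEM with 10% FBS, 1% non-essential amino acids and 1% antibiotic-antimycotic at 37 °C, 5% CO2. Seeded at 5000 cells per well and incubated overnight before compound addition. Growth inhibition tested at 10 and 30 μM, IC50 from 1.0–30.0 μM (four concentrations). MTT added for 4 h, formazan dissolved in DMSO, absorbance read at 545 nm. Untreated control, two experiments of five wells.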
In general terms: Tetrazolium assays rely on reduction of a dye to a coloured formazan, in cell work by metabolically active cells.

In a further data set the test system is SiHa. The data set is described as follows: Antiproliferative activity against human SiHa cells assessed as inhibition of cell growth incubated for 72 hrs by MTT assay. The class given is functional, cell-based. A digest of the protocol: as §1
The test system of the next data set is MCF7. In words: Antiproliferative activity against human MCF7 cells assessed as inhibition of cell growth incubated for 72 hrs by MTT assay. The settings on record: MCF7, 72 h. Format: functional, cell-based. Summed up:
as §1

A further data set concerns MDA-MB-231. In words: Antiproliferative activity against human MDA-MB-231 cells assessed as inhibition of cell growth incubated for 72 hrs by MTT assay. Format: functional, cell-based. To be noted: MDA-MB-231, 72 h. A digest of the protocol:
as §1

Data set [1] is described as follows: Cytotoxicity against mouse NIH/3T3 cells assessed as inhibition of cell growth incubated for 72 hrs by MTT assay. Format: toxicity, cell-based, NIH3T3. Summed up:
as §1

In a further data set the test system is A2780. In words: Antiproliferative activity against human A2780 cells assessed as inhibition of cell growth incubated for 72 hrs by MTT assay. Format: functional, cell-based. To be noted: A2780, 72 h. Summed up: as §1

Turning to `CCOC(=O)[C@H]1c2c(C)cccc2[C@H]2CC[C@@]3(CO)C[C@]21C[C@@H]3N[C@@H](C)c1cccc2ccccc12`, the IC50 with HeLa amounted to 20.7 µM; with SiHa, 22.3 µM; in the data set on MCF7 it was 3.43 µM; in the data set on MDA-MB-231 it was 10.4 µM. The IC50 at 72 h in data set [1] worked out at 6.02 µM.
For `CCOC(=O)[C@H]1c2c(C)cccc2[C@H]2CC[C@@]3(CO)C[C@]21C[C@@H]3N[C@H](C)c1cccc2ccccc12`, the IC50 in the data set on HeLa worked out at 18.6 µM; in the data set on SiHa it was 22.7 µM; in the data set with MCF7, 7.07 µM; with MDA-MB-231 it was 19.3 µM; in the data set on A2780, 4.57 µM. Further, the IC50 at 72 h in data set [1] was determined as 14.5 µM.
For the compound `CCOC(=O)[C@H]1c2c(C)cccc2[C@H]2CC[C@@]3(CO)C[C@]21C[C@@H]3NCc1cc(Br)ccc1O`, the IC50 is 5.06 µM with HeLa; 21.9 µM in the data set with SiHa; 3.85 µM in the data set on MCF7; 6.48 µM with MDA-MB-231; 5.08 µM in the data set on A2780. The IC50 at 72 h in data set [1] amounted to 19.7 µM.
As to `CCOC(=O)[C@H]1c2c(C)cccc2[C@H]2CC[C@@]3(CNCc4cc(Br)ccc4O)C[C@]21C[C@H]3O`, the concentration for half-maximal inhibition (IC50) in the data set with HeLa was 4.71 µM; in the data set with SiHa it was 20.6 µM; in the data set on MCF7, 2.42 µM; with MDA-MB-231 it was 4.99 µM; in the data set with A2780, 5.39 µM. In addition, the IC50 at 72 h in data set [1] is 13 µM.
`CCOC(=O)[C@H]1c2c(C)cccc2[C@H]2CC[C@@]3(CN[C@@H](C)c4ccc5ccccc5c4)C[C@]21C[C@H]3O`: the half-inhibitory concentration (IC50) with HeLa stood at 5.1 µM; in the data set with SiHa, 4.36 µM; in the data set on MCF7, 3.66 µM. Moreover, the IC50 at 72 h in data set [1] is 4.62 µM.
As for `CCOC(=O)[C@H]1c2c(C)cccc2[C@H]2CC[C@@]3(CNCc4ccc(F)cc4)C[C@]21C[C@H]3O`, the IC50 in the data set on HeLa was 18.8 µM; with SiHa it was 8.4 µM; in the data set with MCF7 it was 4.4 µM; in the data set with MDA-MB-231 it was 7.71 µM. In addition, the IC50 at 72 h in data set [1] was 15.2 µM.
Regarding `CCOC(=O)[C@H]1c2c(C)cccc2[C@H]2CC[C@@]3(CNCc4ccc(OC)cc4)C[C@]21C[C@H]3O`, the half-maximal inhibitory concentration (IC50) is 12.9 µM in the data set with HeLa; 17.7 µM in the data set on SiHa; 4.08 µM in the data set with MCF7; 6.5 µM in the data set on MDA-MB-231; 13.8 µM in the data set on A2780. Besides, the IC50 at 72 h in data set [1] worked out at 14.7 µM.
For `CCOC(=O)[C@H]1c2c(C)cccc2[C@H]2CC[C@@]3(CO)C[C@]21C[C@@H]3NCCc1c[nH]c2ccccc12`, the IC50 in the data set on HeLa is 4.01 µM; with SiHa, 4.12 µM; in the data set on MCF7, 3.14 µM; in the data set with MDA-MB-231, 4.71 µM; with A2780, 4.57 µM. The IC50 at 72 h in data set [1] turned out to be 13 µM.
As for `CCOC(=O)[C@H]1c2c(C)cccc2[C@H]2CC[C@]3(O)C[C@@]21C[C@]3(O)CN[C@@H](C)c1cccc2ccccc12`, the IC50 in the data set on HeLa, in the data set on SiHa, with MDA-MB-231 and with A2780 was 4.38 µM each time. Moreover, the IC50 at 72 h in data set [1] was found to be 4.38 µM.

The record behind these values is ChEMBL document CHEMBL5335840, “Stereoselective synthesis and antiproliferative activity of allo-gibberic acid-based 1,3-aminoalcohol regioisomers” (RSC Med Chem, 2024).
